Reference: ChEMBL document CHEMBL1649510, “Nonsense and missense mutations in FCY2 and FCY1 genes are responsible for flucytosine resistance and flucytosine-fluconazole cross-resistance in clinical isolates of Candida lusitaniae” (2009)
In brackets after ≈: the same amount, converted by molar mass.

What was measured:
Format in all cases: functional
Clavispora lusitaniae [1] = test: Antifungal activity against Candida lusitaniae 42720 by microdilution method
In short: (§1)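 CLSI broth microdilution using twofold dilutions in RPMI 1640 with about 10³ cells/ml, incubated 48 h at 35°C. Final ranges were 0.5–256 μg/ml flucytosine and 0.25–128 μg/ml fluconazole. Cross-resistance was tested with a flucytosine gradient at constant fluconazole (8 or 16 μg/ml). MIC was read by automated plate reader as the lowest concentration giving 50% growth inhibition versus the drug-free control.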

Clavispora lusitaniae [2] = test: Antifungal activity against Candida lusitaniae 6936 by microdilution method; in short: as §1
Clavispora lusitaniae [3] = test: Antifungal activity against fcy1-deficient Candida lusitaniae by microdilution method; in short: as §1
Clavispora lusitaniae [4] = test: Antifungal activity against REPF URA3 fcy1-deficient Candida lusitaniae by microdilution method; in short: as §1
Clavispora lusitaniae [5] = test: Antifungal activity against fcy1(1-26)-deficient Candida lusitaniae by microdilution method; in short: as §1
Clavispora lusitaniae [6] = test: Antifungal activity against fcy1(1-119)-deficient Candida lusitaniae by microdilution method; in short: as §1
Clavispora lusitaniae [7] = test: Antifungal activity against Candida lusitaniae CL38-5 expressing URA3 gene by microdilution method; in short: as §1
Clavispora lusitaniae [8] = test: Antifungal activity against Candida lusitaniae CL38-5 expressing FCY2 gene by microdilution method; in short: as §1
Clavispora lusitaniae [9] = test: Antifungal activity against Candida lusitaniae CL38-5 expressing FCY21 gene by microdilution method; in short: as §1
Clavispora lusitaniae [10] = test: Antifungal activity against Candida lusitaniae CL26 by microdilution method; in short: as §1
Clavispora lusitaniae [11] = test: Antifungal activity against Candida lusitaniae CL29 by microdilution method; in short: as §1
Clavispora lusitaniae [12] = test: Antifungal activity against Candida lusitaniae CL31 by microdilution method; in short: as §1
Clavispora lusitaniae [13] = test: Antifungal activity against Candida lusitaniae CL32 by microdilution method; in short: as §1
Clavispora lusitaniae [14] = test: Antifungal activity against Candida lusitaniae CL38 by microdilution method; in short: as §1
Clavispora lusitaniae [15] = test: Antifungal activity against Candida lusitaniae CL42 by microdilution method; in short: as §1
Clavispora lusitaniae [16] = test: Antifungal activity against Candida lusitaniae CL48 by microdilution method; in short: as §1
Clavispora lusitaniae [17] = test: Antifungal activity against Candida lusitaniae CL119 by microdilution method; in short: as §1
Clavispora lusitaniae [18] = test: Antifungal activity against Candida lusitaniae CL128 by microdilution method; in short: as §1
Clavispora lusitaniae [19] = test: Antifungal activity against Candida lusitaniae CL174 by microdilution method; in short: as §1
Clavispora lusitaniae [20] = test: Antifungal activity against Candida lusitaniae CL216 by microdilution method; in short: as §1

Row | SMILES | MIC (Clavispora lusitaniae [1]) [µg/mL] | MIC (Clavispora lusitaniae [2]) [µg/mL] | MIC (Clavispora lusitaniae [3]) [µg/mL] | MIC (Clavispora lusitaniae [4]) [µg/mL] | MIC (Clavispora lusitaniae [5]) [µg/mL] | MIC (Clavispora lusitaniae [6]) [µg/mL] | MIC (Clavispora lusitaniae [7]) [µg/mL] | MIC (Clavispora lusitaniae [8]) [µg/mL] | MIC (Clavispora lusitaniae [9]) [µg/mL] | MIC (Clavispora lusitaniae [10]) [µg/mL] | MIC (Clavispora lusitaniae [11]) [µg/mL] | MIC (Clavispora lusitaniae [12]) [µg/mL] | MIC (Clavispora lusitaniae [13]) [µg/mL] | MIC (Clavispora lusitaniae [14]) [µg/mL] | MIC (Clavispora lusitaniae [15]) [µg/mL] | MIC (Clavispora lusitaniae [16]) [µg/mL] | MIC (Clavispora lusitaniae [17]) [µg/mL] | MIC (Clavispora lusitaniae [18]) [µg/mL] | MIC (Clavispora lusitaniae [19]) [µg/mL] | MIC (Clavispora lusitaniae [20]) [µg/mL]
1 | OC(Cn1cncn1)(Cn1cncn1)c1ccc(F)cc1F [FLUCONAZOLE] | 2 (≈ 6.53 µM) | 2 (≈ 6.53 µM) | 2 (≈ 6.53 µM) | 2 (≈ 6.53 µM) | 2 (≈ 6.53 µM) | 2 (≈ 6.53 µM) | 2 (≈ 6.53 µM) | 2 (≈ 6.53 µM) | 2 (≈ 6.53 µM) | ≤ 0.25 | 2 (≈ 6.53 µM) | 2 (≈ 6.53 µM) | ≤ 0.25 | 2 (≈ 6.53 µM) | 4 (≈ 13.1 µM) | 2 (≈ 6.53 µM) | 1 (≈ 3.27 µM) | 1 (≈ 3.27 µM) | 1 (≈ 3.27 µM) | 1 (≈ 3.27 µM)
2 | Nc1nc(=O)[nH]cc1F [FLUCYTOSINE] | ≤ 0.5 | ≤ 0.5 | 128 (≈ 992 µM) | ≤ 0.5 | 128 (≈ 992 µM) | 128 (≈ 992 µM) | 32 (≈ 248 µM) | ≤ 0.5 | 32 (≈ 248 µM) | 64 (≈ 496 µM) | 128 (≈ 992 µM) | 32 (≈ 248 µM) | 128 (≈ 992 µM) | 32 (≈ 248 µM) | 64 (≈ 496 µM) | 32 (≈ 248 µM) | 32 (≈ 248 µM) | 32 (≈ 248 µM) | 64 (≈ 496 µM) | 32 (≈ 248 µM)
